According to ChEMBL document CHEMBL1123420, “Synthesis and toxicity toward nigrostriatal dopamine neurons of 1-methyl-4-phenyl-1,2,3,6-tetrahydropyridine (MPTP) analogues” (1986):

What was measured:
Type in all cases: functional
Mus musculus [1] = assay: Dopamine content in mice striata was evaluated after 1 day of administration of compound
Method in brief: (§1)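 Male Swiss mice (25–40 g) dosed ip, 0.072 mmol/kg on days 1 and 2, then 0.142 mmol/kg on days 3–12. Drugs were given as 0.14 M solutions in normal saline and stored at 5 °C; saline-injected controls. Mice killed 1 day after the last injection. Striata weighed, homogenized, Sephadex-separated, then DA, DOPAC and HVA measured by HPLC-EC in μg/g tissue as mean ± error.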

Mus musculus [2] = assay: HVA content in mice striata was evaluated after 1 day of administration of compound; method in brief: as §1
Mus musculus [3] = assay: DOPAC content in mice striata was evaluated after 1 day of administration of compound; method in brief: as §1
Mus musculus [4] = assay: Dopamine content in mice striata was evaluated after 9 days of administration of compound
Method in brief: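 Ip regimen in male Swiss mice (25–40 g): 0.072 mmol/kg on days 1–2, then 0.142 mmol/kg on days 3–12, from 0.14 M saline solutions; saline controls; n=5 per group. Animals killed 9 days after the final injection. Striatal DA measured by HPLC-EC after homogenization and Sephadex cleanup, reported in μg/g tissue.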

SMILES	Content (Mus musculus [1])	Content (Mus musculus [2])	Content (Mus musculus [3])	Content (Mus musculus [4])
CC1CN(C)CC=C1c1ccccc1.Cl (stereo not drawn)	13.21 ug (g of tissue)-1	1.14 ug (g of tissue)-1	1.11 ug (g of tissue)-1	13.35 ug (g of tissue)-1
CN1CC=C(c2ccccc2)C(C)(C)C1.Cl	17.28 ug (g of tissue)-1	1.39 ug (g of tissue)-1	1.31 ug (g of tissue)-1	17.28 ug (g of tissue)-1
CC1CN(C)C(C)C=C1c1ccccc1.Cl (stereo not drawn)	14.42 ug (g of tissue)-1	1.39 ug (g of tissue)-1	1.36 ug (g of tissue)-1	14.65 ug (g of tissue)-1
CN1CC=C(c2ccccc2)CC1.Cl	3.16 ug (g of tissue)-1	0.61 ug (g of tissue)-1	0.31 ug (g of tissue)-1	4.34 ug (g of tissue)-1
CC1=C(c2ccccc2)CC(C)N(C)C1.O=C(O)/C=C/C(=O)O (stereo not drawn)	15.22 ug (g of tissue)-1	1.27 ug (g of tissue)-1	1.18 ug (g of tissue)-1	14.49 ug (g of tissue)-1
CC1=C(c2ccccc2)CCN(C)C1.Cl	13.68 ug (g of tissue)-1	1.26 ug (g of tissue)-1	1.22 ug (g of tissue)-1	13.85 ug (g of tissue)-1
CN(C)C/C=C/c1ccccc1.Cl	13.6 ug (g of tissue)-1	1.11 ug (g of tissue)-1	1.37 ug (g of tissue)-1	14.56 ug (g of tissue)-1
